ChEMBL document CHEMBL1153963, “Phenanthrene-based tylophorine-1 (PBT-1) inhibits lung cancer cell growth through the Akt and NF-kappaB pathways” (J Med Chem, 2009)
Converted amounts (≈) assume the structure as drawn.

Assays:
[1] = Cytotoxicity against human CL1-0 cells assessed as growth inhibition after 48 hrs by MTS assay; assay type: functional, cell-based
Outline: (§1)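 Cells seeded in four replicates at 2×10^3 per well in complete RPMI 1640 with drug (0, 0.1, 0.25, 0.5, 0.75 µg/mL in the cell-line panel), 48 h at 37 °C, 5% CO2. Viability read by MTS reagent, absorbance at 490 nm, expressed as percent of untreated control; IC50 taken as concentration giving 50% growth inhibition.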

[2] = Cytotoxicity against human CL1-5 cells assessed as growth inhibition after 48 hrs by MTS assay; assay type: functional, cell-based; conditions: CL1-5, 48 h; outline: as §1
[3] = test system: NCI-H460; experiment: Cytotoxicity against human H460 cells assessed as growth inhibition after 48 hrs by MTS assay; assay type: functional, cell-based; conditions: NCI-H460, 48 h; outline: as §1
[4] = test system: PC-9; experiment: Cytotoxicity against human PC9 cells assessed as growth inhibition after 48 hrs by MTS assay; assay type: functional, cell-based; conditions: PC-9, 48 h; outline: as §1
[5] = test system: A549; experiment: Cytotoxicity against human A549 cells assessed as growth inhibition after 48 hrs by MTS assay; assay type: functional, cell-based; conditions: A549, 48 h; outline: as §1
[6] = test system: CL1-0; experiment: Induction of apoptosis in human CL1-0 cells at 0.25 ug/mL after 24 hrs by propidium iodide and annexin V staining; assay type: functional
Outline: (§2)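 CL1-0 cells treated with increasing concentrations for 24 h, resuspended in Annexin-binding buffer, stained with Alexa Fluor 488 Annexin V and PI for 15 min at room temperature, analyzed by flow cytometry; single-stain controls set apoptotic and necrotic windows.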

[7] = test system: CL1-0; experiment: Induction of apoptosis in human CL1-0 cells at 0.5 ug/mL after 24 hrs by propidium iodide and annexin V staining; assay type: functional; outline: as §2
[8] = test system: CL1-0; experiment: Induction of apoptosis in human CL1-0 cells at 0.75 ug/mL after 24 hrs by propidium iodide and annexin V staining; assay type: functional; outline: as §2
[9] = test system: CL1-0; experiment: Effect on PRKACA gene expression in human CL1-0 cells assessed as change in gene expression at 0.5 ug/mL after 24 hrs by DNA microarray relative to control; assay type: functional
Outline: (§3)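 Total RNA from CL1-0 cells treated 24 h with 0.5 µg/mL drug or untreated; mRNA isolated and run on human DNA microarrays; genes with statistically significant twofold change versus control reported as fold change, mean ± SD.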

[10] = test system: CL1-0; experiment: Effect on CFLAR gene expression in human CL1-0 cells assessed as change in gene expression at 0.5 ug/mL after 24 hrs by DNA microarray relative to control; assay type: functional; outline: as §3
[11] = test system: CL1-0; experiment: Effect on PPP3CA gene expression in human CL1-0 cells assessed as change in gene expression at 0.5 ug/mL after 24 hrs by DNA microarray relative to control; assay type: functional; outline: as §3
[12] = test system: CL1-0; experiment: Effect on BCL2L1 gene expression in human CL1-0 cells assessed as change in gene expression at 0.5 ug/mL after 24 hrs by DNA microarray relative to control; assay type: functional; outline: as §3
[13] = test system: CL1-0; experiment: Effect on TNFRSF10B gene expression in human CL1-0 cells assessed as change in gene expression at 0.5 ug/mL after 24 hrs by DNA microarray relative to control; assay type: functional
Outline: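 Total RNA extracted from treated or untreated CL1-0 cells, mRNA isolated, hybridized to human DNA microarray; genes scored by statistically significant twofold expression difference versus untreated control; fold change given as mean ± SD.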

[14] = test system: CL1-0; experiment: Effect on MAP3K14 gene expression in human CL1-0 cells assessed as change in gene expression at 0.5 ug/mL after 24 hrs by DNA microarray relative to control; assay type: functional; outline: as §3
[15] = test system: CL1-0; experiment: Effect on NFKB1A gene expression in human CL1-0 cells assessed as change in gene expression at 0.5 ug/mL after 24 hrs by DNA microarray relative to control; assay type: functional; outline: as §3
[16] = test system: CL1-0; experiment: Effect on IRAK1 gene expression in human CL1-0 cells assessed as change in gene expression at 0.5 ug/mL after 24 hrs by DNA microarray relative to control; assay type: functional; outline: as §3
[17] = test system: CL1-0; experiment: Effect on PIK3CD gene expression in human CL1-0 cells assessed as change in gene expression at 0.5 ug/mL after 24 hrs by DNA microarray relative to control; assay type: functional; outline: as §3
[18] = test system: CL1-0; experiment: Effect on AKT3 gene expression in human CL1-0 cells assessed as change in gene expression at 0.5 ug/mL after 24 hrs by DNA microarray relative to control; assay type: functional; outline: as §3
[19] = test system: CL1-0; experiment: Effect on PDK1 gene expression in human CL1-0 cells assessed as change in gene expression at 0.5 ug/mL after 24 hrs by DNA microarray relative to control; assay type: functional; outline: as §3
[20] = test system: CL1-0; experiment: Effect on PRKACA gene expression in human CL1-0 cells assessed as change in gene expression by RT-PCR relative to control; assay type: functional
Outline: (§4)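 Real-time quantitative RT-PCR on CL1-0 RNA to validate microarray changes, SYBR Green chemistry with gene-specific primers, GAPDH as internal control; fold change versus untreated control reported as mean ± SD.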

[21] = test system: CL1-0; experiment: Effect on CFLAR gene expression in human CL1-0 cells assessed as change in gene expression by RT-PCR relative to control; assay type: functional; outline: as §4
[22] = test system: CL1-0; experiment: Effect on PPP3CA gene expression in human CL1-0 cells assessed as change in gene expression by RT-PCR relative to control; assay type: functional; outline: as §4
[23] = test system: CL1-0; experiment: Effect on BCL2L1 gene expression in human CL1-0 cells assessed as change in gene expression by RT-PCR relative to control; assay type: functional; outline: as §4
[24] = test system: CL1-0; experiment: Effect on TNFRSF10B gene expression in human CL1-0 cells assessed as change in gene expression by RT-PCR relative to control; assay type: functional
Outline: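 Microarray hits validated by real-time quantitative RT-PCR with SYBR Green chemistry and gene-specific primers; GAPDH used as internal control; fold change versus untreated control as mean ± SD.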

[25] = test system: CL1-0; experiment: Effect on MAP3K14 gene expression in human CL1-0 cells assessed as change in gene expression by RT-PCR relative to control; assay type: functional; outline: as §4
[26] = test system: CL1-0; experiment: Effect on NFKB1A gene expression in human CL1-0 cells assessed as change in gene expression by RT-PCR relative to control; assay type: functional; outline: as §4
[27] = test system: CL1-0; experiment: Effect on IRAK1 gene expression in human CL1-0 cells assessed as change in gene expression by RT-PCR relative to control; assay type: functional; outline: as §4
[28] = test system: CL1-0; experiment: Effect on PIK3CD gene expression in human CL1-0 cells assessed as change in gene expression by RT-PCR relative to control; assay type: functional; outline: as §4
[29] = test system: CL1-0; experiment: Effect on AKT3 gene expression in human CL1-0 cells assessed as change in gene expression by RT-PCR relative to control; assay type: functional; outline: as §4
[30] = test system: CL1-0; experiment: Effect on PDK1 gene expression in human CL1-0 cells assessed as change in gene expression by RT-PCR relative to control; assay type: functional; outline: as §4
[31] = Homo sapiens, CL1-0, 48 h, read-out: IC50

SMILES: COc1ccc2c(CNCCCCCC(=O)O)cc3cc4c(cc3c2c1)OCO4
- IC50 [1, 31]: > 2 µg/mL

SMILES: COc1ccc2c(CN3CCN(c4ccc(O)cc4)CC3)cc3cc4c(cc3c2c1)OCO4
- IC50 [1, 31]: > 2 µg/mL

SMILES: COc1ccc2c(CNCCCCCCO)cc3cc4c(cc3c2c1)OCO4
- IC50 [1, 31]: > 2 µg/mL

SMILES: COc1ccc2c(CN3CCC(CO)CC3)cc3cc4c(cc3c2c1)OCO4.Cl
- IC50 [1, 31]: 0.44 µg/mL
- IC50 ([1]; cl1-0): Dose-dependent effect

SMILES: COc1ccc2c(CN3CCN(c4ccc(Cl)cc4)CC3)cc3cc4c(cc3c2c1)OCO4
- IC50 [1, 31]: > 2 µg/mL

SMILES: COc1ccc2c(CN3CCC(C(=O)O)CC3)cc3cc4c(cc3c2c1)OCO4
- IC50 [1, 31]: > 2 µg/mL

SMILES: COc1ccc2c(CN3CCN(CCO)CC3)cc3cc4c(cc3c2c1)OCO4
- IC50 [1, 31]: > 2 µg/mL

SMILES: COc1ccc2c(CN3CCC(CCO)CC3)cc3cc4c(cc3c2c1)OCO4
- IC50 [1, 31]: 0.37 µg/mL (≈ 0.94 µM)
- IC50 ([1]; cl1-0): Dose-dependent effect

SMILES: COc1ccc2c(CN3CCC(CO)CC3)cc3cc4c(cc3c2c1)OCO4
- IC50 [1, 31]: 0.81 µg/mL (≈ 2.13 µM)
- IC50 ([1]; cl1-0): Dose-dependent effect
- IC50 [2]: 0.2 µg/mL (≈ 0.527 µM)
- IC50 [3]: 0.2 µg/mL (≈ 0.527 µM)
- IC50 [4]: 0.2 µg/mL (≈ 0.527 µM)
- IC50 [5]: 0.2 µg/mL (≈ 0.527 µM)
- Activity [6]: 5.96%
- Activity [7]: 9.56%
- Activity [8]: 11.03%
- fold change (FC) [9]: 5.38
- fold change (FC) [10]: 3.01
- fold change (FC) [11]: 2.53
- fold change (FC) [12]: 2.7
- fold change (FC) [13]: 2.53
- fold change (FC) [14]: 2.25
- fold change (FC) [15]: 2.23
- fold change (FC) [16]: 2.1
- fold change (FC) [17]: 2.03
- fold change (FC) [18]: 0.48
- fold change (FC) [19]: 0.26
- fold change (FC) [20]: 1.39
- fold change (FC) [21]: 2.8
- fold change (FC) [22]: 5.31
- fold change (FC) [23]: 1.83
- fold change (FC) [24]: 1.71
- fold change (FC) [25]: 2.94
- fold change (FC) [26]: 6.8
- fold change (FC) [27]: 2.23
- fold change (FC) [28]: 1.69
- fold change (FC) [29]: 1.61
- fold change (FC) [30]: 0.56

SMILES: COc1ccc2c(CN3CCC(CCO)CC3)cc3cc4c(cc3c2c1)OCO4.Cl
- IC50 [1, 31]: 0.46 µg/mL
- IC50 ([1]; cl1-0): Dose-dependent effect
